Measurements: ChEMBL document CHEMBL4382264, “Melanogenesis-Inhibitory and Cytotoxic Activities of Triterpene Glycoside Constituents from the Bark of Albizia procera” (J Nat Prod, 2018)
Active and inactive are the calls of the source. No cut-off for these calls is given here.

What was measured:
[1] = Selectivity index, ratio of IC50 for human […] cells to IC50 for human A549 cells
Procedure, shortened: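 Selectivity index equals the IC50 against WI38 normal cells divided by the IC50 against A549 cells.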

[2] = tested on: HL-60; assay: Cytotoxicity against human HL60 cells assessed as reduction in cell viability after 48 hrs by MTT assay; type: functional, cell-based; details: HL-60, 48 h
Procedure, shortened: (§1)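 Cells exposed to compounds from 1 × 10−4 to 1 × 10−6 M for 48 h. Viability read by MTT. IC50 derived from five concentrations, each run in triplicate.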

[3] = tested on: B16-F10; assay: Inhibition of alpha-MSH-stimulated melanogenesis in mouse B16F10 cells assessed as melanin content at 10 uM measured after 48 hrs relative to control; type: functional; parameters: scale not given: the % may be the effect or the level left
Procedure, shortened: (§2)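 B16F10 cells treated with test sample plus 0.10 μM α-MSH for 48 h. Melanin solubilized in 2 N NaOH–10% DMSO and read at 405 nm. Expressed as % of DMSO-treated cells (DMSO 2 μL·mL−1). Mean ± SD, n = 3.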

[4] = tested on: HL-60; assay: Induction of apoptosis in human HL60 cells assessed as cell shrinkage at 0.3 to 3 uM after 24 hrs by Hoechst 33342 staining based fluorescence microscopic analysis; type: functional; details: 1 to 3 uM, in the assay text read “1 to 3 uM” for “0.3 to 3 uM”
Procedure, shortened: (§3)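 HL60 cells treated for 24 h, fixed in 4% paraformaldehyde, and nuclei stained with Hoechst 33342. Cell shrinkage, nuclear fragmentation and chromatin condensation scored by fluorescence microscopy.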

[5] = tested on: B16-F10; assay: Inhibition of alpha-MSH-stimulated melanogenesis in mouse B16F10 cells assessed as melanin content at 100 uM measured after 48 hrs relative to control; type: functional; parameters: scale not given: the % may be the effect or the level left; procedure, shortened: as §2
[6] = tested on: SK-BR-3; assay: Cytotoxicity against human SKBR3 cells assessed as reduction in cell viability after 48 hrs by MTT assay; type: functional, cell-based; details: SK-BR-3, 48 h; procedure, shortened: as §1
[7] = tested on: B16-F10; assay: Selectivity index, ratio of compound effect for cytotoxicity against non-stimulated mouse B16F10 cells assessed as cell viability at 10 uM to compound effect for inhibition of alpha-MSH-stimulated melanogenesis in mouse B16F10 cells assessed as melanin content at 10 uM
[8] = tested on: A549; assay: Cytotoxicity against human A549 cells assessed as reduction in cell viability after 48 hrs by MTT assay; type: functional, cell-based; details: A549, 48 h; procedure, shortened: as §1
[9] = tested on: HL-60; assay: Induction of apoptosis in human HL60 cells assessed as chromatin condensation at 1 to 3 uM after 24 hrs by Hoechst 33342 staining based fluorescence microscopic analysis; type: functional, cell-based; procedure, shortened: as §3
[10] = tested on: HL-60; assay: Induction of apoptosis in human HL60 cells assessed as late apoptotic cells at 3 uM after 48 hrs by Annexin V-FITC/propidium iodide staining based flow cytometry (reference value: 1.9%); type: functional
Procedure, shortened: (§4)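 HL60 cells cultured with 3.0 μM for 0, 24 and 48 h. Cells stained with annexin V-FITC and propidium iodide and analyzed by flow cytometry for early and late apoptotic fractions. Mean of three experiments, compared against an untreated negative control.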

[11] = tested on: HL-60; assay: Induction of apoptosis in human HL60 cells assessed as early apoptotic cells at 3 uM after 48 hrs by Annexin V-FITC/propidium iodide staining based flow cytometry (reference value: 0.8%); type: functional; procedure, shortened: as §4
[12] = tested on: WI-38; assay: Cytotoxicity against human WI38 cells assessed as reduction in cell viability after 48 hrs by MTT assay; type: cell-based; details: WI-38, 48 h; procedure, shortened: as §1
[13] = tested on: HL-60; assay: Induction of apoptosis in human HL60 cells assessed as late apoptotic cells at 3 uM after 24 hrs by Annexin V-FITC/propidium iodide staining based flow cytometry (reference value: 3%); type: functional; procedure, shortened: as §4
[14] = tested on: AZ-521 cell line; assay: Cytotoxicity against human AZ-521 cells assessed as reduction in cell viability after 48 hrs by MTT assay; type: functional, cell-based; details: AZ-521, 48 h; procedure, shortened: as §1
[15] = tested on: HL-60; assay: Induction of apoptosis in human HL60 cells assessed as increase in cleaved caspase-9 expression at 3 uM after 24 to 48 hrs by Western blot analysis; type: functional, cell-based
Procedure, shortened: (§5)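 HL60 cells treated with 3.0 μM for 24 and 48 h, then lysed in RIPA buffer. Total protein cleared by centrifugation and quantified by BCA. Procaspase and cleaved caspase-3, -8 and -9 levels assessed by Western blot.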

[16] = Cytotoxicity against non-stimulated mouse B16F10 cells assessed as cell viability at 100 uM relative to control; type: cell-based, B16-F10; details: read-out: Activity
Procedure, shortened: (§6)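 B16 melanoma cells tested for viability at 10 or 100 μM. Absorbance read at 570 nm (test) minus 630 nm (reference). Expressed as % of DMSO control (DMSO 2 μL·mL−1). Mean ± SD, n = 3.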

[17] = tested on: HL-60; assay: Induction of apoptosis in human HL60 cells assessed as increase in cleaved caspase-3 expression at 3 uM after 24 to 48 hrs by Western blot analysis; type: functional, cell-based; procedure, shortened: as §5
[18] = Cytotoxicity against non-stimulated mouse B16F10 cells assessed as cell viability at 10 uM relative to control; type: cell-based, B16-F10; details: read-out: Activity; procedure, shortened: as §6
[19] = tested on: HL-60; assay: Induction of apoptosis in human HL60 cells assessed as fragmentation of nuclei at 1 to 3 uM after 24 hrs by Hoechst 33342 staining based fluorescence microscopic analysis; type: functional, cell-based; procedure, shortened: as §3
[20] = tested on: B16-F10; assay: Selectivity index, ratio of compound effect for cytotoxicity against non-stimulated mouse B16F10 cells assessed as cell viability at 100 uM to compound effect for inhibition of alpha-MSH-stimulated melanogenesis in mouse B16F10 cells assessed as melanin content at 100 uM
[21] = tested on: HL-60; assay: Induction of apoptosis in human HL60 cells assessed as early apoptotic cells at 3 uM after 24 hrs by Annexin V-FITC/propidium iodide staining based flow cytometry (reference value: 2.4%); type: functional; procedure, shortened: as §4
[22] = tested on: HL-60; assay: Induction of apoptosis in human HL60 cells assessed as increase in cleaved caspase-8 expression at 3 uM after 24 to 48 hrs by Western blot analysis; type: functional, cell-based; procedure, shortened: as §5

Row | Structure (SMILES) | Ratio IC50 [1] | IC50 [2] | Activity [3] | Activity [5] | IC50 [6] | Ratio [7] | IC50 [8] | IC50 [12] | IC50 [14] | viability at 100 µM [16] | viability at 10 µM [18] | Ratio [20] | further results
1 | C=C[C@@](C)(O)CC/C=C(\C)C(=O)O[C@H]1[C@H](O)[C@@H](O)[C@H](O[C@](C)(C=C)CCCC(C)C(=O)O[C@H]2C[C@]3(C(=O)O[C@@H]4O[C@H](CO)[C@@H](O)[C@H](O)[C@H]4O[C@@H]4O[C@@H](C)[C@H](O[C@@H]5O[C@@H](CO)[C@H](O)[C@H]5O)[C@@H](O[C@@H]5O[C@H](CO)[C@@H](O)[C@H](O)[C@H]5O)[C@H]4O)[C@H](O)C[C@]4(C)C(=CC[C@@H]5[C@@]6(C)CC[C@H](O[C@@H]7O[C@H](CO[C@@H]8OC[C@H](O)[C@H](O)[C@H]8O[C@@H]8OC[C@@H](O)[C@H](O)[C@H]8O)[C@@H](O)[C@H](O)[C@H]7O[C@@H]7O[C@H](CO)[C@@H](O)[C@H](O)[C@H]7O)C(C)(C)[C@@H]6CC[C@]54C)[C@@H]3CC2(C)C)O[C@@H]1C (stereo partly specified) | 16.9 | 300 nM | 80.9% | 50.7% | 1300 nM | 0.78 | 300 nM | 5100 nM | 500 nM | 100% | 103% | 0.51 | Activity [4]: Active; Activity [9]: Active; Activity [10]: 42.2%; Activity [11]: 38.2%; Activity [13]: 22.7%; Activity [15]: Active; Activity [17]: Active; Activity [19]: Active; Activity [21]: 19%; Activity [22]: Active
2 | C=C[C@@](C)(O)CC/C=C(\C)C(=O)O[C@H]1[C@H](O)[C@@H](O)[C@H](O[C@](C)(C=C)CCCC(C)C(=O)O[C@H]2C[C@]3(C(=O)O[C@@H]4O[C@H](CO)[C@@H](O)[C@H](O)[C@H]4O[C@@H]4O[C@@H](C)[C@H](O[C@@H]5O[C@@H](CO)[C@H](O)[C@H]5O)[C@@H](O[C@@H]5O[C@H](CO)[C@@H](O)[C@H](O)[C@H]5O)[C@H]4O)[C@H](O)C[C@]4(C)C(=CC[C@@H]5[C@@]6(C)CC[C@H](O[C@@H]7O[C@H](CO[C@@H]8OC[C@H](O)[C@H](O)[C@H]8O[C@@H]8OC[C@@H](O)[C@H](O)[C@H]8O)[C@@H](O)[C@H](O)[C@H]7O)C(C)(C)[C@@H]6CC[C@]54C)[C@@H]3CC2(C)C)O[C@@H]1C (stereo partly specified) | 8.2 | 900 nM | 86.2% | 80% | 800 nM | 0.81 | 1000 nM | 8300 nM | 1200 nM | 104% | 107% | 0.77 | 
3 | C=C[C@@](C)(O)CC/C=C(\C)C(=O)O[C@H]1[C@H](O)[C@@H](O)[C@H](O[C@](C)(C=C)CCCC(C)C(=O)O[C@H]2C[C@]3(C(=O)O[C@@H]4O[C@H](CO)[C@@H](O)[C@H](O)[C@H]4O[C@@H]4O[C@@H](C)[C@H](O[C@@H]5O[C@@H](CO)[C@H](O)[C@H]5O)[C@@H](O[C@@H]5O[C@H](CO)[C@@H](O)[C@H](O)[C@H]5O)[C@H]4O)CC[C@]4(C)C(=CC[C@@H]5[C@@]6(C)CC[C@H](O[C@@H]7O[C@H](CO[C@@H]8O[C@H](C)[C@H](O)[C@H](O)[C@H]8O[C@@H]8OC[C@@H](O)[C@H](O)[C@H]8O)[C@@H](O)[C@H](O)[C@H]7O[C@@H]7O[C@H](CO)[C@@H](O)[C@H](O)[C@H]7O)C(C)(C)[C@@H]6CC[C@]54C)[C@@H]3CC2(C)C)O[C@@H]1C (stereo partly specified) | 2.7 | 600 nM | 86.5% | 79.6% | 2600 nM | 0.79 | 1800 nM | 4800 nM | 600 nM | 104% | 110% | 0.77 | 
